DAGLB inhibitor: diacylglycerol lipase beta (human) inhibition. HEK293T DAGLB membrane lysate, EnzChek fluorogenic substrate. Q8NCG7. inhibition, % at 5.17 µM. hit rate 0.059% among 340,000; in the data active = inhibition above about 34%;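 note: 0% = enzyme with vehicle and 100% = wells lacking enzyme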
Target sequence (Q8NCG7 whole entry, looked up): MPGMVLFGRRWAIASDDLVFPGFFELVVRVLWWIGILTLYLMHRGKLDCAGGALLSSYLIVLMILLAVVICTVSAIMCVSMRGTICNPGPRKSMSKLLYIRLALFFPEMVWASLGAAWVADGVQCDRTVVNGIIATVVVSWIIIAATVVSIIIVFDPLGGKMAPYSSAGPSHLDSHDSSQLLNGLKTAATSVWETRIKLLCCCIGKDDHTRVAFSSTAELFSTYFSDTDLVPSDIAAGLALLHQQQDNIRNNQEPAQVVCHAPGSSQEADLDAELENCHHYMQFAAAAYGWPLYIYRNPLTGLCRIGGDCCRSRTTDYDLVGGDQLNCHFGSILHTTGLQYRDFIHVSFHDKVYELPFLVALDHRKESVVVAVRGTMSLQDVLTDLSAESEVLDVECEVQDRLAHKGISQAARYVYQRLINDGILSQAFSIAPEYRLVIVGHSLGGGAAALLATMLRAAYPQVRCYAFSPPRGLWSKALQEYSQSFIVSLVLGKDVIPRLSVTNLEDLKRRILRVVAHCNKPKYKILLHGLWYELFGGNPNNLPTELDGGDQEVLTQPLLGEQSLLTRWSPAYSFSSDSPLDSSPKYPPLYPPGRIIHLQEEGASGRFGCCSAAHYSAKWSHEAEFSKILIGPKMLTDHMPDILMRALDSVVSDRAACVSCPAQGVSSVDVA
PRMT1 inh: PRMT1 (human) inhibition, primary screen; inhibition, % at 2.79 µM; hit rate 1.3% among 370,000; Q99873; AID 652257; recombinant PRMT1, activity-based probe fluorescence polarization;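 active = inhibition above about 21% made by adding two undisclosed values, limit read from the data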
HTRA1 inh: inhibitors of human serine peptidase HTRA1 | Q92743 | recombinant HTRA1, FP-rhodamine activity-based probe, fluorescence polarization | inhibition, % at 5.96 µM | hit rate 0.5% among 340,000 | AID 504803; in the data active = inhibition above about 36%;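 note: 0% = enzyme with DMSO and 100% = wells lacking enzyme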
rCAG binder: binds r(CAG) RNA repeats. hit rate 1.3% among 370,000. AID 651821. inhibition, % at 3 µM. r(CAG) RNA repeat, TO-PRO-1 dye displacement fluorescence;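 active = inhibition above the plate cutoff, the mean of all test compounds on that plate plus 3 SD, cut at about 35% in these data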;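 note: 0% = DMSO alone and 100% = 100 µM mitoxantrone as full dye displacement; higher means more dye released from RNA so lower well fluorescence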
ABHD4 inh: inhibitors of mouse ABHD4 | inhibition, % at 8.92 µM | purified mABHD4, FP-Rh probe fluorescence polarization | hit rate 0.54% among 370,000;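 active = inhibition exceeding the mean over every tested compound plus 3 SD, cut at about 30% in these data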;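 note: 0% = plate median of compound wells and 100% = S159A mutant with DMSO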
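Assay system: mouse ABHD4 enzyme, wild type / Also added: fluorescent activity-based probe FP-Rh / Doses: single nominal dose of 8.92 µM, 0.89% DMSO final / Timing: 45 min compound pre-incubation plus 60 min probe step, 25 °C / Signal: FP readout, ex 525 nm / em 598 nm / Control set: S159A mutant/DMSO as 100%, compound-well median as 0%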
LEDGF integ inh: blocks HIV-1 LEDGF/p75-dependent DNA integration | TR-FRET IN-LEDGF/p75 DNA integration, Eu/Cy5 | inhibition, % at 3.7 µM | hit rate 0.64% among 370,000 | AID 743269;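 active = inhibition above the screen-wide mean plus 3 SD, cut at about 13% in these data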;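 note: signal is the Cy5 over europium emission ratio at 671 and 618 nm; 0% = plate median of compound wells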
HTRA1 conf: confirmation of human HTRA1 inhibitors; recombinant HTRA1, FP-rhodamine activity-based probe, fluorescence polarization; AID 540248; shares compounds with HTRA1 inh; hit rate 66% among 1,600; inhibition, % at 5.96 µM;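 active = mean inhibition over three repeats above a set limit taken from the earlier primary screen, cut at about 37% in these data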;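 note: 0% = HTRA1 with DMSO and 100% = wells lacking HTRA1; inhibitors block probe binding so polarization drops and inhibition rises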
rCAG bind conf: r(CAG) RNA repeat binding, confirmation. TO-PRO-1 dye displacement fluorescence. hit rate 70% among 4,300. AID 652065. shares compounds with rCAG binder. inhibition, % at 3 µM;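 active = inhibition above a per-plate cutoff, the mean inhibition of sample wells plus 3 SD, cut at about 35% in these data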;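 note: loss of TO-PRO-1 fluorescence as compound displaces dye from 1x1 AA loop RNA; 0% = DMSO only wells and 100% = 100 µM mitoxantrone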
DNA CAG counter: counter-screen for rCAG RNA binders: DNA CAG dye complex inhibitors; shares compounds with rCAG binder; d(CAG) DNA oligo TO-PRO-1 dye displacement, fluorescence; inhibition, % at 3 µM; hit rate 94% among 4,300;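 active = inhibition above its plate's cutoff, the mean test-well inhibition plus 3 SD, cut at about 4.8% in these data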;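 note: 0% = DNA dye mix with DMSO and 100% = 100 µM mitoxantrone; hits displace the dye from DNA and so lower well fluorescence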
PRMT1 inh conf: confirmation of human PRMT1 inhibitors; inhibition, % at 2.79 µM; recombinant His-PRMT1, activity-based probe fluorescence polarization; shares compounds with PRMT1 inh; hit rate 42% among 3,300; AID 687036;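 active = mean inhibition across replicates above the hit cutoff derived for the earlier primary screen, cut at about 22% in these data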
ABHD4 confirm: ABHD4 (mouse) inhibition, FP confirmation. AID 720658. shares compounds with ABHD4 inh. purified mABHD4, FP-Rh probe fluorescence polarization. inhibition, % at 8.92 µM. hit rate 55% among 1,800;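 active = mean inhibition across replicates above the hit cutoff set in the primary screen, cut at about 30% in these data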;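 note: 0% = wild-type ABHD4 with DMSO and 100% = catalytically dead S159A mutant with DMSO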
An asterisk follows results filed as active; i = inactive; · = no result shown. In the library only some 3.2% were active in any assay of this set; here they are far more common.

SMILES	DAGLB inhibitor	PRMT1 inh	HTRA1 inh	rCAG binder	ABHD4 inh	LEDGF integ inh	HTRA1 conf	ABHD4 confirm	others
Nc1cc(S(=O)(=O)Nc2ccccc2Cl)ccc1N1CCCCC1	-5.5	12.5	-0.7	16.8	5.8	4.5	·	·
CCC1CCCCN1C(=S)NC(=O)c1cccs1 (stereo unspecified)	-1.7	1.1	2.4	2.6	2.2	2.0	·	·
O=[N+]([O-])c1cc(-c2ccc(/C=N/c3nc4ccccn4c3-c3ccco3)o2)ccc1Cl	7.4	40.8*	36.7*	10.9	45.6*	11.1	45.6*	16.1	PRMT1 inh conf=0.8
Cc1ccc2c(c1)c1c3n2CC(=C2C(=O)OC(C)(C)OC2=O)NC3CCC1 (stereo unspecified)	5.1	2.6	50.9*	46.7*	37.0*	5.7	61.4*	30.5*	rCAG bind conf=34.2;DNA CAG counter=18.4*
CC1OC23CCCCC2C(C#N)(C(=N)O3)C1(C#N)C#N (stereo unspecified)	-3.2	6.5	5.5	-2.5	8.0	-2.2	·	·
CCCOC(=O)c1c(-c2ccccc2)nc(CC)c(C(=O)SCC)c1CCC	-13.3	5.5	0.0	0.8	2.5	-1.4	·	·
Cc1[nH]n(-c2ncc(-c3ccccc3)s2)c(=O)c1C(c1ccc(Br)cc1)C(C#N)C#N (stereo unspecified)	18.5	3.3	39.1*	56.6*	50.5*	2.1	30.5	42.9*	rCAG bind conf=80.1*;DNA CAG counter=50.3*
O=C(NCCOc1ccccc1)C1Nc2ccc(OC(F)(F)F)cc2C2C=CCC12 (stereo unspecified)	-8.2	9.3	13.4	23.8	2.6	-0.7	·	·
Cc1nn(C)c(C)c1CNC(=O)/C=C/c1ccccc1F	-0.6	-2.3	2.4	-0.7	-4.7	0.1	·	·
Cc1ccc(S(=O)(=O)Nc2ccccc2-c2ccccc2)cc1	-2.1	-0.7	-31.3	2.7	-9.1	-0.2	·	·
CNc1ccc(Br)cc(C(=O)/C=C/c2ccc(Cl)cc2Cl)c1=O	21.6	22.2*	63.9*	34.2	33.2*	0.1	48.3*	57.2*
N#C/C(=C\c1ccc(O)c(O)c1)C(=O)N1CCc2ccccc21	33.8	7.9	70.7*	26.4	55.1*	-6.9	86.2*	16.4
Cc1cc(C)nc(NS(=O)(=O)c2ccc(NC(=O)c3nn(-c4ccccc4)ccc3=O)cc2)n1	-1.6	-2.8	-0.1	-0.9	-7.4	3.2	·	·
Nc1ccc(N2CCOCC2)c(Cl)c1	-0.7	-1.0	8.2	1.3	-7.3	-1.2	·	·
CCN(CC)c1ccc(C=Nn2c(-c3cc(C)[nH]n3)n[nH]c2=S)cc1	·	4.3	·	11.9	10.0	-3.6	·	·
Nc1cc2c(cc1O)CCCC2	2.9	4.6	44.4*	12.2	29.9*	3.7	30.3	27.7
CCOC(=O)c1sc(N=NC2=C(O)CCCC2=O)c(C(=O)OCC)c1C	18.9	5.8	47.6*	56.9*	52.1*	4.7	38.5*	34.1*	rCAG bind conf=32.7;DNA CAG counter=16.6*
COc1ccc2[nH]c3c4c(ccc3c2c1)C(=O)C=CC4=O	4.2	19.9	79.6*	43.5*	55.5*	-1.1	52.5*	51.4*	rCAG bind conf=19.1;DNA CAG counter=14.8*
COc1cc(/C=N/NC(=O)c2nc(-c3ccccc3)n(-c3ccccc3)n2)ccc1O	0.9	-3.1	-1.5	1.4	10.0	1.3	·	·
CCOC(=O)C1=C(C)N=c2s/c(=C\c3cccc(OCC(=O)O)c3)c(=O)n2C1c1ccccc1OC (stereo unspecified)	-3.6	7.2	13.2	10.3	-4.1	1.5	·	·
Cc1ccc2cc(N)ccc2n1	0.6	0.2	6.6	0.9	-1.2	-5.6	·	·
O=C(Cc1ccc(Cl)cc1)N/N=C/c1ccc(O)c(O)c1	8.0	3.3	62.7*	6.5	33.3*	-8.3	68.3*	15.3
OCC1(Cc2ccc(F)cc2F)CCCN(Cc2ccc(Cl)cc2)C1 (stereo unspecified)	-8.1	-0.7	-16.9	-7.4	-2.5	2.6	·	·
Nc1c(C(=O)O)ccc2c1C(=O)c1ccccc1C2=O	29.7	1.6	1.9	10.0	1.8	-1.0	·	·
O=C(Nc1cccc2[nH]ncc12)NS(=O)(=O)c1ccccc1	1.1	17.8	43.9*	6.7	98.2*	3.5	7.3	8.0
SMILES	DAGLB inhibitor	PRMT1 inh	HTRA1 inh	rCAG binder	ABHD4 inh	LEDGF integ inh	HTRA1 conf	ABHD4 confirm	others
Cc1ccc(O)c(NC(=O)c2cccc(S(=O)(=O)N3CCCCC3)c2)c1	1.1	-0.1	-18.8	5.4	3.0	-3.5	·	·
CNc1ccc(Br)cc(C(=O)/C=C/c2cccc(OC)c2)c1=O	11.2	27.2*	39.5*	36.0*	36.8*	12.3	-0.9	42.8*	rCAG bind conf=37.1*;DNA CAG counter=16.0*
O=C1c2ccccc2-c2onc3ccc(N4CCCC4)c1c23	-46.6	89.5*	91.4*	-255.7	99.4*	-4.1	27.3	70.1*	PRMT1 inh conf=74.0*
N#C/C(=C\c1ccc(O)c(O)c1)C(=O)NCCc1ccccc1	28.9	11.6	70.5*	39.4*	50.7*	-9.4	92.9*	32.6*	rCAG bind conf=44.5*;DNA CAG counter=13.1*
Cc1cc(C)cc(NC(=S)N(Cc2cccc(Br)c2)CC2CCC(C(=O)O)CC2)c1 (stereo unspecified)	4.3	-5.2	4.3	7.4	-12.9	5.0	·	·
Cc1c(C(=O)NCc2cccnc2)oc2c1C(=O)CC(C)(C)C2	1.5	2.2	9.6	1.6	-5.7	6.3	·	·
O=C(c1cccc(S(=O)(=O)NCc2ccccc2)c1)N1CCN(c2ccccc2)CC1	0.6	-1.2	3.2	-0.6	-4.0	1.4	·	·
COc1cc(C(=O)NCc2ccccc2Cl)ccc1OCC(=O)N1CCOCC1	-1.9	-3.6	4.8	-2.2	-0.6	1.1	·	·
CCNc1ccc2noc3c2c1C(=O)c1ccccc1-3	-450.6	153.6*	123.1*	i	121.9*	-11.3	112.3*	116.0*
O=C(Nc1nnc(-c2ccccc2)s1)c1cc(S(=O)(=O)N2CCOCC2)c(Cl)cc1Cl	0.9	-1.0	7.7	1.8	0.7	-0.4	·	·
O=C(O)CCNc1ccc(NCCC(=O)O)c2c1C(=O)c1ccccc1C2=O	1.3	27.4*	44.4*	19.3	56.1*	-7.6	58.6*	65.4*
